# Source: PubChem (several laboratories)
# M1 antagonist: antagonists of rat M1 muscarinic receptor | 3.4% of 64,000 active | P08482 | B-score at 10 µM | AID 628 | CHO-M1 cells, Fluo-4 calcium, ACh EC80 antagonist mode; active compounds read low;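 active means calcium fluorescence response, raw or row-and-column corrected B-score, differing from the plate sample mean either way at a set confidence level, mostly lower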
# M1 agonist: M1 muscarinic receptor agonism | 3% of 64,000 active | B-score at 10 µM | CHO-M1 cells, Fluo-4 calcium fluorescence, agonist mode; active compounds read high;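 active means fluorescence rise, raw or as B-score row- and column-corrected plate score, outside the 99.7% band of its plate's samples, either direction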
# hDAT+cocaine: modulates human dopamine transporter uptake under cocaine; Q01959; LLC-PK1 hDAT cells, [14C]-dopamine uptake with cocaine IC80; actives deviate in either direction; B-score at 10 µM; 1.3% of 110,000 active;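 active means Z score or B-score, a plate-position-corrected score, falls beyond the plate's 99.7% confidence bounds, in either direction; inactive means both scores lie inside the 99.7% bounds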;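 further: scored against the spread of the other compound wells on the same plate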
# HEK293 NFkB inh: lowers PMA/ionomycin-induced NF-kB signal in HEK293 cells; inhibition, % at 3 µM; AID 465; HEK-293 NF-kB luciferase reporter, luminescence; 0.21% of 62,000 active;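 active means inhibition above the mean of all tested compounds plus 3 SD, cut at about 40% in these data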;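 further: 0% = stimulated DMSO wells and 100% = 10 µM reference inhibitor 5653914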
#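 Timing: 1 h pretreatment, 16 h stimulation, 37 °C; system: HEK-293 cells with stable firefly luciferase reporter driven by four HIV NF-kB elements; doses: 3 µM once, 0.30% DMSO; measured by: luciferase luminescence; control set: DMSO and 10 µM reference inhibitor; repeats: single test; reagent: PMA plus ionomycin mix as NF-kB-activating stimulus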
# BAP1 inh: human BAP1 deubiquitinase inhibition | calls only at 20 µM | 0.48% of 72,000 active | recombinant BAP1, Ub-AMC hydrolysis fluorescence kinetic; active compounds read low | AID 436 | Q92560;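 active means activity remaining at or below 50% of control, provided the compound also passes the data quality filters; inactive means the rest, including low values that fail the filters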;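 further: 100% = DMSO wells rate and 0% = substrate alone blank rate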
# D1 mod: allosterically modulates the human D1 dopamine receptor | P21728 | HEK293 D1, CRE-luciferase, dopamine EC30 potentiation; actives deviate in either direction | B-score at 10 µM | 5.9% of 58,000 active | AID 641;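 active means luminescence count or its row- and column-corrected plate score outside the 99.7% band of the plate's sample wells, on either side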
# M1 ag confirm: rat M1 muscarinic agonism, confirmation; 19% of 1,700 active; shares compounds with M1 agonist; CHO-M1 cells, Fluo-4 calcium fluorescence, agonist mode; actives lie on both sides; fluorescence change (max-min) at 10 µM;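 active means fluorescence change differs from the solvent-only DMSO control mean at a set confidence level in both duplicate runs; inconclusive means differs from solvent-only control mean in just one of two runs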;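 further: an EC20 dose of acetylcholine follows compound addition during the same imaging run; raw fluorescence intensity difference in instrument units with no normalization to controls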
# M4 agonist ctr: rat M4 muscarinic agonism, M1 counter-screen. fluorescence change (max-min) at 10 µM. 9% of 1,700 active. shares compounds with M1 agonist. CHO M4/Gqi5 cells, Fluo-4 calcium fluorescence, agonist mode; actives lie on both sides. AID 1741;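 active means fluorescence change differing from the plate's solvent-only control wells at 99.7% confidence in both duplicates, whether higher or lower; inconclusive means differs from solvent controls in only one of two duplicates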
# Target sequence (P08485 whole entry, looked up): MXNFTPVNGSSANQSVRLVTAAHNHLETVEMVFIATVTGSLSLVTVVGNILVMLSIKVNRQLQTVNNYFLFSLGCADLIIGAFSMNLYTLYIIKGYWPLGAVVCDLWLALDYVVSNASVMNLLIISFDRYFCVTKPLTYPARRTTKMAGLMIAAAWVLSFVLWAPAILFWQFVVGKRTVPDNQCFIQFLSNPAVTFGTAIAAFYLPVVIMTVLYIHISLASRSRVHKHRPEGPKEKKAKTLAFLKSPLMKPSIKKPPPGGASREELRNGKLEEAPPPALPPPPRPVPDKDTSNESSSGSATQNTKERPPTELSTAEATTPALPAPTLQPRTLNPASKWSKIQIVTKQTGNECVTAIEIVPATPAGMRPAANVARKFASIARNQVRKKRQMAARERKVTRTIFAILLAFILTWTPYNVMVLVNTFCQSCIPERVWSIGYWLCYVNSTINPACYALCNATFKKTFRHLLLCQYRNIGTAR
# M1 antag confirm: M1 muscarinic receptor (rat) antagonism, confirmed; shares compounds with M1 antagonist; CHO-M1 cells, Fluo-4 calcium, ACh EC80 antagonism; active compounds read low; calcium response (max-min fluorescence) at 10 µM; 43% of 1,700 active; AID 677;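 active means calcium response below the same-plate mean of wells given acetylcholine alone at its 80%-effect dose, minus 3 SD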;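 further: raw fluorescence intensity difference in arbitrary instrument units and not normalized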
# mGluR4 antag: acts on human mGluR4 in M1 antagonist selectivity test. shares compounds with M1 antagonist. CHO-mGluR4 calcium flux, Fluo-4 fluorescence, glutamate EC80; active compounds read low. fluorescence response (max-min) at 10 µM. 0.9% of 1,700 active;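 active means fluorescence response below the plate's average for near-maximal glutamate wells, less 3 SD of those wells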;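 further: raw unnormalized fluorescence span taken in the window right after glutamate addition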
# An asterisk follows results filed as active; i = inactive; ? = inconclusive; . = no result shown. This is a sample that favours compounds with a hit; in the whole collection about 7.2% have one here.
SMILES,M1 antagonist,M1 agonist,hDAT+cocaine,HEK293 NFkB inh,BAP1 inh,D1 mod,M1 ag confirm,M4 agonist ctr,others
N#CC1=C(N)Oc2n[nH]c(-c3cccs3)c2C1c1ccco1 (centres undefined),-0.17,37*,-0.83,9,i,1.5,138*,115*,
COc1ccc(NCc2cc3cc(OC)ccc3[nH]c2=O)cc1,-0.002,3.8*,0.065,4,i,.,-2.2,-10,
COC(=O)c1ccc(OCC2c3cc(OC)c(OC)cc3CCN2C(=O)c2ccco2)cc1 (centres undefined),-2.4*,11*,-1.4,14,i,.,-15,?,
Cc1[nH]nc(-c2ccc(OC(C)C)cc2O)c1-c1ccccc1,.,.,.,.,i,.,.,.,
CCOC(=O)c1[nH]c2ccc(Br)cc2c1NC(=O)CCN1CCN(C(=O)OCC)CC1,-0.5,2.6,1.3,.,i,-0.022,.,.,
O=c1cc(-c2ccccc2)c2ccc(Oc3ccc(C(F)(F)F)cc3[N+](=O)[O-])cc2o1,.,.,.,.,i,.,.,.,
COc1ccc(N=c2oc3c(OC)cccc3cc2C(=O)NCc2ccco2)cc1OC,0.31,15*,0.041,18,i,-3.9*,18,-1.8,
CC(=O)N(c1ccccc1)c1c(F)c(F)c(F)c(F)c1F,0.21,3.9*,-1.3,3,i,0.15,-7.2,-0.88,
COc1ccc(C(=O)Nc2cccc(NC(=O)c3ccco3)c2)cc1OC,.,.,.,.,i,.,.,.,
COc1ccc(C(=O)Nc2ccc(Cl)cc2C(=O)NCc2ccco2)cc1OC,-0.1,13*,-0.0068,-3,i,-0.1,-14,-16,
CCOC(=O)c1ccc(NC(=O)N2CCN(CCc3ccccc3)CC2)cc1,-2.2*,-2.4*,-0.49,0,i,-1.4,-1.7,-23,M1 antag confirm=459;mGluR4 antag=192
COc1ccc2[nH]c(=O)c(CN(CC3CCCO3)C(=O)Nc3ccccc3OC)cc2c1 (centres undefined),0.062,6.4*,0.92,10,.,.,3.2,-4.9,
CC(=O)n1ccc2ccccc21,.,.,.,.,i,.,.,.,
CCC(=O)c1cc(F)c(N2CCN(C(=O)Cc3ccccc3)CC2)cc1C,-1.2*,2.7*,0.54,21,i,-0.58,2.7,-26,
Cc1[nH]c(=O)[nH]c(=O)c1[N+](=O)[O-],.,.,.,.,i,.,.,.,
O=C(Cc1ccc2cccnc2c1)c1ccc(O)cc1O,-0.29,-1.8,-0.19,14,i,-0.14,.,.,
Cc1ccc(C(=O)COC(=O)c2ccc(F)cc2)cc1[N+](=O)[O-],.,.,.,.,i,.,.,.,
COc1ccc(-c2noc(-c3ccccc3C(=O)NCc3ccco3)n2)cc1OC,-0.24,4.7*,0.98,2,i,-0.86,-15,-27,
CC(C)(C)NC(=O)c1ccc2c(c1)C(=O)N(C1CCCCC1)C2=O,0.13,6.1*,0.98,-17,i,2.2,?,-38,
CCn1c(SCC(=O)N2CCOCC2)nc2oc3c(Cl)cc(Cl)cc3c(=O)c2c1=O,-0.78,4.4*,1.5,15,.,-2.5,5.6,5,
CCC(CC)C(=O)Nc1c2c(nn1-c1ccc(OC)cc1)CS(=O)C2 (centres undefined),-3.3*,-2.4*,-0.84,12,i,1.5,?,-36,M1 antag confirm=675;mGluR4 antag=175
CC(=O)c1cccc(NC(=O)CCNS(=O)(=O)c2cccc3nsnc23)c1,0.068,0.81,-0.61,18,i,-0.067,.,.,
COC(=O)c1c(NC(=O)c2ccc(Cl)c([N+](=O)[O-])c2)sc2c1CCC(C)C2 (centres undefined),.,.,.,.,i,.,.,.,
O=C(NCc1ccccc1)c1ccc(Cl)c(S(=O)(=O)N2CCOCC2)c1,.,.,.,.,i,.,.,.,
CCOC(=O)C1CCN(C(=O)c2cc3c(-c4ccc(OC)c(OC)c4)nn(C)c3s2)CC1,-0.48,2.3*,0.0094,-3,i,4.7,-23,-32,
SMILES,M1 antagonist,M1 agonist,hDAT+cocaine,HEK293 NFkB inh,BAP1 inh,D1 mod,M1 ag confirm,M4 agonist ctr,others
CCOc1ccccc1NC(=O)CC1Nc2cc(C)c(C)cc2NC1=O (centres undefined),-2.6*,-2.3*,0.89,5,i,1.3,-10,-41,M1 antag confirm=597;mGluR4 antag=232
CCc1nc(-c2ccccc2)cc2cc(OC)c(OC)cc12,.,.,.,.,i,.,.,.,
COc1ccc(-c2nn3c(C4CCCCC4)nnc3s2)cc1OC,0.026,0.98,1.6,.,i,.,.,.,
CC(C)COC(=O)C(C#N)c1nc2ccccc2nc1N1CCN(Cc2ccccc2)CC1 (centres undefined),-1.3*,-2.3*,0.76,8,i,-0.42,8.3,-8.4,M1 antag confirm=631;mGluR4 antag=178
O=S(=O)(c1ccc(Nc2ccc(-c3ccc4c(c3)OCCO4)nn2)cc1)N1CCCC1,.,.,-0.82,.,.,.,.,.,
COc1ccc2[nH]c(=O)c(CN(Cc3nnnn3Cc3ccc(F)cc3)CC3CCCO3)cc2c1 (centres undefined),-0.15,2.6*,1,18,.,0.083,-5.8,-17,
CCc1nnc(NC(=O)c2ccc(N3C(=O)CCC3=O)cc2)s1,-3.1*,-2.5*,-0.78,5,i,-1.1,?,0.15,M1 antag confirm=694;mGluR4 antag=199
COc1ccc(CCNc2oc(COc3ccccc3F)nc2C#N)cc1OC,-2.1*,3*,0.95,10,i,-3.2,-28,-85*,
CC1CCCCN1CCNC(=O)c1cc2c(=O)n(C)c3ccccc3c2n1C (centres undefined),-4.2*,-2.7*,0.49,20,i,0.41,-17,-25,M1 antag confirm=419*;mGluR4 antag=254
CCOc1ccc(N=Cc2c(O)cc(C)oc2=O)cc1,-10*,-3.4*,-0.59,12,i,0.8,-13,?,M1 antag confirm=688;mGluR4 antag=203
CCOc1ccccc1C(=O)Nc1ccc(N2CCOCC2)cc1,.,.,.,.,i,.,.,.,
CCCCOC(=O)Cn1c(=O)c2c(nc(Br)n2Cc2ccccc2)n(C)c1=O,-0.009,7.5*,0.56,22,i,-1.3,-18,-45,
CCCCNC(=O)c1ccccc1Cl,.,.,-0.0034,.,.,.,.,.,
